# Reference: ChEMBL document CHEMBL5058577, “EUbOPEN Chemogenomics Library 2 (Multiplex)” (2022)
# Tested on: HEK-293T
# Assay: Multiplex assay against HEK293T
# Assay type: toxicity, cell-based
# Conditions: human
# How it was run: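 At seeding, live cells were stained with Hoechst33342, BioTracker Green Microtubule Cytoskeleton Dye, MitoTracker Red and Annexin V Alexa Fluor 680. After compound addition they were imaged on a CQ1 microscope at 37°C and 5% CO2, and CellPathfinder machine-learning gating sorted them into Hoechst high-intensity objects or normal cells, with normal cells further split into healthy, pyknosed or fragmented nuclei and pyknosed cells into mitotic or apoptotic. Tubulin, mitochondrial-mass and membrane-permeability phenotypes are given as per cents of cells with healthy nuclei.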
# [1] = 12 h, 1 µM, compound concentration 1 uM, replicate 1
# [2] = 12 h, 1 µM, compound concentration 1 uM, replicate 2
# [3] = 12 h, 10 µM, compound concentration 10 uM, replicate 1
# [4] = 12 h, 10 µM, compound concentration 10 uM, replicate 2
# [5] = 24 h, 1 µM, compound concentration 1 uM, replicate 1
# [6] = 24 h, 1 µM, compound concentration 1 uM, replicate 2
# [7] = 24 h, 10 µM, compound concentration 10 uM, replicate 1
# [8] = 24 h, 10 µM, compound concentration 10 uM, replicate 2
# [9] = 48 h, 1 µM, compound concentration 1 uM, replicate 1
# [10] = 48 h, 1 µM, compound concentration 1 uM, replicate 2
# [11] = 48 h, 10 µM, compound concentration 10 uM, replicate 1
# [12] = 48 h, 10 µM, compound concentration 10 uM, replicate 2
structure (smiles),measurement,setting,value
O=C(NCCNCC(O)COc1ccc(O)cc1)N1CCOCC1.O=C(NCCNCC(O)COc1ccc(O)cc1)N1CCOCC1.O=C(O)/C=C/C(=O)O (stereo unspecified) [XAMOTEROL FUMARATE],Population Apoptotic (%),[1],39%
same,Population Fragmented Nuclei (%),[1],5%
same,Population Healthy Nuclei (%),[1],79%
same,Population Hoechst High Intensity Objects (%),[1],4%
same,Population Membrane Permeable-Phenotype (%),[1],0%
same,Population Mitochondria Different-Phenotype (%),[1],39%
same,Population Mitotic Cells (%),[1],60%
same,Population Normal (%),[1],95%
same,Population Pyknosed Nuclei (%),[1],14%
same,Population Tubulin-Different-Phenotype (%),[1],26%
same,Total Cell Count,[1],339
same,Population Apoptotic (%),[2],60%
same,Population Healthy Nuclei (%),[2],76%
same,Population Hoechst High Intensity Objects (%),[2],14%
same,Population Mitochondria Different-Phenotype (%),[2],57%
same,Population Mitotic Cells (%),[2],39%
same,Population Normal (%),[2],85%
same,Population Pyknosed Nuclei (%),[2],17%
same,Population Tubulin-Different-Phenotype (%),[2],21%
same,Total Cell Count,[2],271
same,Population Apoptotic (%),[3],35%
same,Population Fragmented Nuclei (%),[3],7%
same,Population Healthy Nuclei (%),[3],83%
same,Population Hoechst High Intensity Objects (%),[3],6%
same,Population Membrane Permeable-Phenotype (%),[3],0%
same,Population Mitochondria Different-Phenotype (%),[3],39%
same,Population Mitotic Cells (%),[3],65%
same,Population Normal (%),[3],93%
same,Population Pyknosed Nuclei (%),[3],8%
same,Population Tubulin-Different-Phenotype (%),[3],19%
same,Total Cell Count,[3],499
same,Population Apoptotic (%),[4],29%
same,Population Fragmented Nuclei (%),[4],4%
same,Population Healthy Nuclei (%),[4],86%
same,Population Hoechst High Intensity Objects (%),[4],5%
same,Population Mitochondria Different-Phenotype (%),[4],62%
same,Population Mitotic Cells (%),[4],70%
same,Population Normal (%),[4],94%
same,Population Pyknosed Nuclei (%),[4],9%
same,Population Tubulin-Different-Phenotype (%),[4],23%
same,Total Cell Count,[4],406
same,Population Apoptotic (%),[5],26%
same,Population Fragmented Nuclei (%),[5],8%
same,Population Healthy Nuclei (%),[5],78%
same,Population Hoechst High Intensity Objects (%),[5],6%
same,Population Membrane Permeable-Phenotype (%),[5],0%
same,Population Mitochondria Different-Phenotype (%),[5],18%
same,Population Mitotic Cells (%),[5],73%
same,Population Normal (%),[5],93%
same,Population Pyknosed Nuclei (%),[5],12%
same,Population Tubulin-Different-Phenotype (%),[5],17%
same,Total Cell Count,[5],475
same,Population Apoptotic (%),[6],45%
same,Population Fragmented Nuclei (%),[6],9%
same,Population Healthy Nuclei (%),[6],80%
same,Population Hoechst High Intensity Objects (%),[6],13%
same,Population Mitochondria Different-Phenotype (%),[6],38%
same,Population Mitotic Cells (%),[6],54%
same,Population Normal (%),[6],86%
same,Population Pyknosed Nuclei (%),[6],10%
same,Population Tubulin-Different-Phenotype (%),[6],15%
same,Total Cell Count,[6],366
same,Population Apoptotic (%),[7],21%
same,Population Fragmented Nuclei (%),[7],9%
same,Population Healthy Nuclei (%),[7],79%
same,Population Hoechst High Intensity Objects (%),[7],5%
same,Population Membrane Permeable-Phenotype (%),[7],0%
same,Population Mitochondria Different-Phenotype (%),[7],25%
same,Population Mitotic Cells (%),[7],78%
same,Population Normal (%),[7],94%
same,Population Pyknosed Nuclei (%),[7],11%
same,Population Tubulin-Different-Phenotype (%),[7],12%
same,Total Cell Count,[7],632
same,Population Apoptotic (%),[8],33%
same,Population Fragmented Nuclei (%),[8],7%
same,Population Healthy Nuclei (%),[8],85%
same,Population Hoechst High Intensity Objects (%),[8],4%
same,Population Mitochondria Different-Phenotype (%),[8],42%
same,Population Mitotic Cells (%),[8],66%
same,Population Normal (%),[8],95%
same,Population Pyknosed Nuclei (%),[8],7%
same,Population Tubulin-Different-Phenotype (%),[8],17%
same,Total Cell Count,[8],542
same,Population Apoptotic (%),[9],21%
same,Population Fragmented Nuclei (%),[9],14%
same,Population Healthy Nuclei (%),[9],77%
same,Population Hoechst High Intensity Objects (%),[9],2%
same,Population Membrane Permeable-Phenotype (%),[9],2%
same,Population Mitochondria Different-Phenotype (%),[9],11%
same,Population Mitotic Cells (%),[9],78%
same,Population Normal (%),[9],97%
same,Population Pyknosed Nuclei (%),[9],7%
same,Population Tubulin-Different-Phenotype (%),[9],9%
same,Total Cell Count,[9],918
same,Population Apoptotic (%),[10],41%
same,Population Fragmented Nuclei (%),[10],11%
same,Population Healthy Nuclei (%),[10],81%
same,Population Hoechst High Intensity Objects (%),[10],4%
same,Population Membrane Permeable-Phenotype (%),[10],0%
same,Population Mitochondria Different-Phenotype (%),[10],18%
same,Population Mitotic Cells (%),[10],58%
same,Population Normal (%),[10],95%
same,Population Pyknosed Nuclei (%),[10],6%
same,Population Tubulin-Different-Phenotype (%),[10],10%
same,Total Cell Count,[10],526
same,Population Apoptotic (%),[11],17%
same,Population Fragmented Nuclei (%),[11],15%
same,Population Healthy Nuclei (%),[11],79%
same,Population Hoechst High Intensity Objects (%),[11],0%
same,Population Membrane Permeable-Phenotype (%),[11],1%
same,Population Mitochondria Different-Phenotype (%),[11],13%
same,Population Mitotic Cells (%),[11],82%
same,Population Normal (%),[11],99%
same,Population Pyknosed Nuclei (%),[11],5%
same,Population Tubulin-Different-Phenotype (%),[11],6%
same,Total Cell Count,[11],1116
same,Population Apoptotic (%),[12],25%
same,Population Fragmented Nuclei (%),[12],16%
same,Population Healthy Nuclei (%),[12],77%
same,Population Hoechst High Intensity Objects (%),[12],2%
same,Population Membrane Permeable-Phenotype (%),[12],0%
same,Population Mitochondria Different-Phenotype (%),[12],16%
same,Population Mitotic Cells (%),[12],74%
same,Population Normal (%),[12],97%
same,Population Tubulin-Different-Phenotype (%),[12],10%
same,Total Cell Count,[12],827
